# Assays:
# Type in all cases: functional
# Bacteroides ovatus = experiment: Antibacterial activity against Bacteroides ovatus isolated from patient with diabetic foot infection after 44 to 48 hrs by agar dilution method
# How it was run: (§1)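 CLSI M11-A7 agar dilution: serial twofold drug dilutions made on the test day and added to molten agar. Spots of 10^5 CFU were applied by replicator, with drug-free control plates inoculated before and after each set. Incubation was 44 to 48 h at 37°C in an anaerobic chamber. MIC was the lowest concentration giving no growth or a marked change in growth versus controls.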
# Parvimonas micra [1] = experiment: Antibacterial activity against Peptostreptococcus micros isolated from patient with diabetic foot infection assessed as percent resistant isolates after 44 to 48 hrs by agar dilution method
# How it was run: (§2)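 Agar dilution per CLSI M11-A7. Twofold drug dilutions made on the test day and added to molten agar. Replicator-applied inoculum of 10^5 CFU/spot. Drug-free control plates inoculated before and after each drug set. Incubation at 37°C for 44 to 48 h, anaerobic chamber. MIC taken as the lowest concentration giving no growth or a marked change in growth versus controls.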
# [2] = tested on: Parabacteroides distasonis; experiment: Antibacterial activity against Parabacteroides distasonis isolated from patient with diabetic foot infection assessed as percent resistant isolates after 44 to 48 hrs by agar dilution method; how it was run: as §2
# Bacteroides stercoris [3] = experiment: Antibacterial activity against Bacteroides stercoris isolated from patient with diabetic foot infection after 44 to 48 hrs by agar dilution method; how it was run: as §1
# Parabacteroides merdae = experiment: Antibacterial activity against Parabacteroides merdae isolated from patient with diabetic foot infection assessed as percent resistant isolates after 44 to 48 hrs by agar dilution method; how it was run: as §2
# [4] = tested on: Anaerocolumna aminovalerica; experiment: Antibacterial activity against Clostridium aminovalericum isolated from patient with diabetic foot infection assessed as percent resistant isolates after 44 to 48 hrs by agar dilution method; how it was run: as §2
# Clostridium perfringens = experiment: Antibacterial activity against Clostridium perfringens isolated from patient with diabetic foot infection after 44 to 48 hrs by agar dilution method; how it was run: as §2
# Bacteroides uniformis [5] = experiment: Antibacterial activity against Bacteroides uniformis isolated from patient with diabetic foot infection assessed as percent resistant isolates after 44 to 48 hrs by agar dilution method; how it was run: as §2
# Phocaeicola vulgatus = experiment: Antibacterial activity against Bacteroides vulgatus isolated from patient with diabetic foot infection assessed as percent resistant isolates after 44 to 48 hrs by agar dilution method; how it was run: as §2
# Bacteroides fragilis [6] = experiment: Antibacterial activity against Bacteroides fragilis isolated from patient with diabetic foot infection after 44 to 48 hrs by agar dilution method; how it was run: as §1
# Anaerococcus prevotii [7] = experiment: Antibacterial activity against Anaerococcus prevotii isolated from patient with diabetic foot infection assessed as percent resistant isolates after 44 to 48 hrs by agar dilution method; how it was run: as §2
# Anaerococcus tetradius = experiment: Antibacterial activity against Anaerococcus tetradius isolated from patient with diabetic foot infection assessed as percent resistant isolates after 44 to 48 hrs by agar dilution method; how it was run: as §2
# Parvimonas micra [8] = experiment: Antibacterial activity against Peptostreptococcus micros isolated from patient with diabetic foot infection after 44 to 48 hrs by agar dilution method; how it was run: as §1
# Anaerococcus prevotii [9] = experiment: Antibacterial activity against Anaerococcus prevotii isolated from patient with diabetic foot infection after 44 to 48 hrs by agar dilution method; how it was run: as §1
# Lacrimispora sphenoides [10] = experiment: Antibacterial activity against Clostridium sphenoides isolated from patient with diabetic foot infection after 44 to 48 hrs by agar dilution method; how it was run: as §1
# Bacteroides fragilis [11] = experiment: Antibacterial activity against Bacteroides fragilis isolated from patient with diabetic foot infection assessed as percent resistant isolates after 44 to 48 hrs by agar dilution method; how it was run: as §2
# Anaerococcus vaginalis = experiment: Antibacterial activity against Anaerococcus vaginalis isolated from patient with diabetic foot infection after 44 to 48 hrs by agar dilution method; how it was run: as §1
# Bacteroides caccae [12] = experiment: Antibacterial activity against Bacteroides caccae isolated from patient with diabetic foot infection after 44 to 48 hrs by agar dilution method; how it was run: as §1
# Lacrimispora sphenoides [13] = experiment: Antibacterial activity against Clostridium sphenoides isolated from patient with diabetic foot infection assessed as percent resistant isolates after 44 to 48 hrs by agar dilution method; how it was run: as §2
# Prevotella bivia = experiment: Antibacterial activity against Prevotella bivia isolated from patient with diabetic foot infection after 44 to 48 hrs by agar dilution method; how it was run: as §1
# Cutibacterium acnes [14] = experiment: Antibacterial activity against Propionibacterium acnes isolated from patient with diabetic foot infection after 44 to 48 hrs by agar dilution method; how it was run: as §1
# [15] = tested on: Parabacteroides distasonis; experiment: Antibacterial activity against Parabacteroides distasonis isolated from patient with diabetic foot infection after 44 to 48 hrs by agar dilution method; how it was run: as §1
# Porphyromonas somerae = experiment: Antibacterial activity against Porphyromonas somerae isolated from patient with diabetic foot infection after 44 to 48 hrs by agar dilution method; how it was run: as §1
# Bacteroides stercoris [16] = experiment: Antibacterial activity against Bacteroides stercoris isolated from patient with diabetic foot infection assessed as percent resistant isolates after 44 to 48 hrs by agar dilution method; how it was run: as §2
# [17] = tested on: Clostridium malenominatum; experiment: Antibacterial activity against Clostridium malenominatum isolated from patient with diabetic foot infection after 44 to 48 hrs by agar dilution method; how it was run: as §1
# Bacteroides caccae [18] = experiment: Antibacterial activity against Bacteroides caccae isolated from patient with diabetic foot infection assessed as percent resistant isolates after 44 to 48 hrs by agar dilution method; how it was run: as §2
# Bacteroides uniformis [19] = experiment: Antibacterial activity against Bacteroides uniformis isolated from patient with diabetic foot infection after 44 to 48 hrs by agar dilution method; how it was run: as §1
# [Clostridium] innocuum = Antibacterial activity against Clostridium innocuum isolated from patient with diabetic foot infection assessed as percent resistant isolates after 44 to 48 hrs by agar dilution method; how it was run: as §2
# Finegoldia magna [20] = experiment: Antibacterial activity against Finegoldia magna isolated from patient with diabetic foot infection assessed as percent resistant isolates after 44 to 48 hrs by agar dilution method; how it was run: as §2
# [21] = tested on: Bacteroides thetaiotaomicron; experiment: Antibacterial activity against Bacteroides thetaiotaomicron isolated from patient with diabetic foot infection after 44 to 48 hrs by agar dilution method; how it was run: as §1
# [22] = tested on: Peptostreptococcus anaerobius; experiment: Antibacterial activity against Peptostreptococcus anaerobius isolated from patient with diabetic foot infection assessed as percent resistant isolates after 44 to 48 hrs by agar dilution method; how it was run: as §2
# [23] = tested on: Porphyromonas asaccharolytica; experiment: Antibacterial activity against Porphyromonas asaccharolyticus isolated from patient with diabetic foot infection assessed as percent resistant isolates after 44 to 48 hrs by agar dilution method; how it was run: as §2
# [24] = tested on: Peptoniphilus asaccharolyticus; experiment: Antibacterial activity against Peptoniphilus asaccharolyticus isolated from patient with diabetic foot infection assessed as percent resistant isolates after 44 to 48 hrs by agar dilution method; how it was run: as §2
# [25] = tested on: Bacteroides thetaiotaomicron; experiment: Antibacterial activity against Bacteroides thetaiotaomicron isolated from patient with diabetic foot infection assessed as percent resistant isolates after 44 to 48 hrs by agar dilution method; how it was run: as §2
# [26] = tested on: Peptoniphilus asaccharolyticus; experiment: Antibacterial activity against Peptoniphilus asaccharolyticus isolated from patient with diabetic foot infection after 44 to 48 hrs by agar dilution method; how it was run: as §1
# Cutibacterium acnes [27] = experiment: Antibacterial activity against Propionibacterium acnes isolated from patient with diabetic foot infection assessed as percent resistant isolates after 44 to 48 hrs by agar dilution method; how it was run: as §2
# Finegoldia magna [28] = experiment: Antibacterial activity against Finegoldia magna isolated from patient with diabetic foot infection after 44 to 48 hrs by agar dilution method; how it was run: as §1
smiles,measurement,setting,value
C[C@@H](O)[C@H]1C(=O)N2C(C(=O)O)=C(S[C@@H]3CN[C@H](C(=O)Nc4cccc(C(=O)O)c4)C3)[C@H](C)[C@H]12 [ERTAPENEM],MIC50,Bacteroides ovatus,1 mg/L
same,MIC90,Bacteroides ovatus,2 mg/L
same,Activity,Parvimonas micra [1],0%
same,Activity,[2],0%
same,MIC50,Bacteroides stercoris [3],1 mg/L
same,MIC90,Bacteroides stercoris [3],2 mg/L
same,Activity,Parabacteroides merdae,0%
same,Activity,[4],0%
same,MIC50,Clostridium perfringens,0.06 mg/L
same,MIC90,Clostridium perfringens,0.125 mg/L
same,Activity,Bacteroides uniformis [5],0%
same,Activity,Phocaeicola vulgatus,0%
same,MIC50,Bacteroides fragilis [6],0.25 mg/L
same,MIC90,Bacteroides fragilis [6],1 mg/L
same,Activity,Anaerococcus prevotii [7],0%
same,Activity,Anaerococcus tetradius,0%
same,MIC50,Parvimonas micra [8],0.25 mg/L
same,MIC90,Parvimonas micra [8],0.5 mg/L
same,MIC50,Anaerococcus prevotii [9],0.125 mg/L
same,MIC90,Anaerococcus prevotii [9],0.25 mg/L
same,MIC50,Lacrimispora sphenoides [10],0.25 mg/L
same,MIC90,Lacrimispora sphenoides [10],2 mg/L
same,Activity,Bacteroides fragilis [11],0%
same,MIC50,Anaerococcus vaginalis,0.125 mg/L
same,MIC90,Anaerococcus vaginalis,0.25 mg/L
same,MIC50,Bacteroides caccae [12],1 mg/L
same,MIC90,Bacteroides caccae [12],2 mg/L
same,Activity,Lacrimispora sphenoides [13],0%
same,MIC50,Prevotella bivia,0.25 mg/L
same,MIC90,Prevotella bivia,0.5 mg/L
same,MIC50,Cutibacterium acnes [14],0.125 mg/L
same,MIC90,Cutibacterium acnes [14],0.25 mg/L
same,MIC50,[15],1 mg/L
same,MIC90,[15],2 mg/L
same,MIC50,Porphyromonas somerae,≤ 0.015 mg/L
same,MIC90,Porphyromonas somerae,0.06 mg/L
same,Activity,Bacteroides stercoris [16],0%
same,MIC50,[17],0.25 mg/L
same,MIC90,[17],2 mg/L
same,Activity,Bacteroides caccae [18],0%
same,MIC50,Bacteroides uniformis [19],1 mg/L
same,MIC90,Bacteroides uniformis [19],2 mg/L
same,Activity,[Clostridium] innocuum,0%
same,Activity,Finegoldia magna [20],0%
same,MIC50,[21],1 mg/L
same,MIC90,[21],2 mg/L
same,Activity,[22],0%
same,Activity,[23],0%
same,Activity,[24],0%
same,Activity,[25],0%
same,MIC50,[26],≤ 0.015 mg/L
same,MIC90,[26],0.25 mg/L
same,Activity,Cutibacterium acnes [27],0%
same,MIC50,Finegoldia magna [28],0.06 mg/L
same,MIC90,Finegoldia magna [28],0.125 mg/L
C[C@@H](O)[C@H]1C(=O)N2C(C(=O)O)=C(SCCNC=N)C[C@H]12 [IMIPENEM ANHYDROUS],MIC50,Bacteroides ovatus,0.5 mg/L
same,MIC90,Bacteroides ovatus,1 mg/L
same,Activity,Parvimonas micra [1],0%
same,Activity,[2],0%
same,MIC50,Bacteroides stercoris [3],0.5 mg/L
same,MIC90,Bacteroides stercoris [3],1 mg/L
same,Activity,Parabacteroides merdae,0%
same,Activity,[4],0%
same,MIC50,Clostridium perfringens,0.06 mg/L
same,MIC90,Clostridium perfringens,0.125 mg/L
same,Activity,Bacteroides uniformis [5],0%
same,Activity,Phocaeicola vulgatus,0%
same,MIC50,Bacteroides fragilis [6],0.125 mg/L
same,MIC90,Bacteroides fragilis [6],0.125 mg/L
same,Activity,Anaerococcus prevotii [7],0%
same,Activity,Anaerococcus tetradius,0%
same,MIC50,Parvimonas micra [8],0.03 mg/L
same,MIC90,Parvimonas micra [8],0.06 mg/L
same,MIC50,Anaerococcus prevotii [9],≤ 0.015 mg/L
same,MIC90,Anaerococcus prevotii [9],0.03 mg/L
same,MIC50,Lacrimispora sphenoides [10],0.25 mg/L
same,MIC90,Lacrimispora sphenoides [10],2 mg/L
same,Activity,Bacteroides fragilis [11],0%
same,MIC50,Anaerococcus vaginalis,≤ 0.015 mg/L
same,MIC90,Anaerococcus vaginalis,0.03 mg/L
same,MIC50,Bacteroides caccae [12],0.5 mg/L
same,MIC90,Bacteroides caccae [12],1 mg/L
same,Activity,Lacrimispora sphenoides [13],0%
same,MIC50,Prevotella bivia,0.03 mg/L
same,MIC90,Prevotella bivia,0.03 mg/L
same,MIC50,Cutibacterium acnes [14],≤ 0.015 mg/L
same,MIC90,Cutibacterium acnes [14],≤ 0.015 mg/L
same,MIC50,[15],0.5 mg/L
same,MIC90,[15],1 mg/L
same,MIC50,Porphyromonas somerae,< 0.015 mg/L
same,MIC90,Porphyromonas somerae,≤ 0.015 mg/L
same,Activity,Bacteroides stercoris [16],0%
same,MIC50,[17],0.25 mg/L
same,MIC90,[17],2 mg/L
same,Activity,Bacteroides caccae [18],0%
same,MIC50,Bacteroides uniformis [19],0.5 mg/L
same,MIC90,Bacteroides uniformis [19],1 mg/L
same,Activity,[Clostridium] innocuum,0%
same,Activity,Finegoldia magna [20],0%
same,MIC50,[21],0.5 mg/L
same,MIC90,[21],1 mg/L
same,Activity,[22],0%
same,Activity,[23],0%
same,Activity,[24],0%
same,Activity,[25],0%
same,MIC50,[26],≤ 0.015 mg/L
same,MIC90,[26],0.03 mg/L
same,Activity,Cutibacterium acnes [27],0%
same,MIC50,Finegoldia magna [28],0.03 mg/L
same,MIC90,Finegoldia magna [28],0.06 mg/L
